Values after ≈ are worked out from the molar mass of the structure shown. Active and inactive are the calls of the source. The rule behind the calls is not given here.
What was measured:
[1] = target: T1, Bifunctional epoxide hydrolase 2 (Mus musculus, UniProt P34914); assay: Inhibition of recombinant mouse soluble epoxide hydrolase using CMNPC as substrate preincubated for 5 mins followed by substrate addition and measured at 30 secs interval for 10 mins by fluorescence assay
T1 sequence (P34914 whole entry): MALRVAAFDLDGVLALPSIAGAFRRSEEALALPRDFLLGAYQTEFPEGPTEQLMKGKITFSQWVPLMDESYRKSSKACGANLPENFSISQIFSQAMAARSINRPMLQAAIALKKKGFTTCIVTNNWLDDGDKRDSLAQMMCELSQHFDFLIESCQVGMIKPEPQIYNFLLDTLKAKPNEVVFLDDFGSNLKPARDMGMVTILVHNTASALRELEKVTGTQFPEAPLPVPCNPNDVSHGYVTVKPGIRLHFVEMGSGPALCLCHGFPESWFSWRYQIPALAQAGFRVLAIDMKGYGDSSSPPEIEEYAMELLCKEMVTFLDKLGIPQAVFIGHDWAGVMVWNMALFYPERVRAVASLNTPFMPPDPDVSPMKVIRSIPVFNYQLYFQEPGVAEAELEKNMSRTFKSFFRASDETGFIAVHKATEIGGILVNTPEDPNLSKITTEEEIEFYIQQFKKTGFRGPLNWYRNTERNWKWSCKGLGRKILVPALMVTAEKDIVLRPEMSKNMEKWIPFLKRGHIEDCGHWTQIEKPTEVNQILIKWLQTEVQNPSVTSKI
How it was run: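 Purified recombinant enzyme was preincubated with inhibitor (0.4–100,000 nM final) for 5 min at 30 °C in 100 mM sodium phosphate, pH 7.4, with 0.1 mg/mL BSA and 1% DMSO. CMNPC was added at 5 μM final. 6-Methoxynaphthaldehyde fluorescence (ex 330/em 465 nm) was read every 30 s for 10 min. IC50 values are averages of three replicates.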

[2] = Apparent permeability across apical to basolateral side in human Caco-2 cells at 10 uM measured after 2 hrs by LC-MS/MS analysis; details: caco-2, 2 h
[3] = Apparent permeability across basolateral to apical side in human Caco-2 cells at 10 uM measured after 2 hrs by LC-MS/MS analysis; details: caco-2, 2 h
physchem = details: 1% DMSO/99% PBS buffer solution
[4] = target: T2, Bifunctional epoxide hydrolase 2 (Homo sapiens, UniProt P34913); assay: Inhibition of recombinant human soluble epoxide hydrolase using CMNPC as substrate preincubated for 5 mins followed by substrate addition and measured at 30 secs interval for 10 mins by fluorescence assay
T2 sequence (P34913 whole entry): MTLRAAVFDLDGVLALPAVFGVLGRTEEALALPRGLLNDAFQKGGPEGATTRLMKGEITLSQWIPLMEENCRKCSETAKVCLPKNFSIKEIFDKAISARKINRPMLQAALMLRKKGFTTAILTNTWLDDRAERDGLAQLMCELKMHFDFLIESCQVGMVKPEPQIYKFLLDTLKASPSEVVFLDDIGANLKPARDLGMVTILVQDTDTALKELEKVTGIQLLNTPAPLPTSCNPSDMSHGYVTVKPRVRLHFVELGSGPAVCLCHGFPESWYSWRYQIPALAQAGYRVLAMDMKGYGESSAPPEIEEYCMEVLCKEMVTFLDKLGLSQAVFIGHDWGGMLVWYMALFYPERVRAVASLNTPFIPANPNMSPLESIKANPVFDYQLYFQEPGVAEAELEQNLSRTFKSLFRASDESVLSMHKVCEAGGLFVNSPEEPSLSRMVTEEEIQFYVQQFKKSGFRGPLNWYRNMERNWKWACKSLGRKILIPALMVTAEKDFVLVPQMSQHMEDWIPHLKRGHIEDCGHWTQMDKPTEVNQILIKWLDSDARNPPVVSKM

[5] = Efflux ratio of apparent permeability across basolateral to apical side over apical to basolateral side in human Caco-2 cells at 10 uM measured after 2 hrs by LC-MS/MS analysis
[6] = Stability in human liver microsomes assessed as parent compound remaining measured after 60 mins in presence of NADPH by LC-MS/MS analysis; format: ADME, Microsome; details: read-out: Stabilty
How it was run: (§1)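 Compound is incubated at 37 °C with human, mouse or rat liver microsomes in 50 mM phosphate buffer pH 7.4. […] Samples at 0–60 min are quenched into acetonitrile; percent parent remaining at 60 min is reported. Testosterone is the positive control.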

[7] = Cytotoxicity against human PBMC assessed as reduction in cell viability measured after 72 hrs by ATPlite assay; details: read-out: LC50 (the source's name)
[8] = Stability in rat liver microsomes assessed as parent compound remaining measured after 60 mins in presence of NADPH by LC-MS/MS analysis; format: ADME, Microsome; details: read-out: Stabilty; how it was run: as §1
[9] = target: T3, Prostaglandin G/H synthase 2 (Homo sapiens) (UniProt P35354); assay: Inhibition of recombinant human COX2 using arachidonic acid as substrate measured after 5 mins by fluorescence assay
T3 sequence (whole entry): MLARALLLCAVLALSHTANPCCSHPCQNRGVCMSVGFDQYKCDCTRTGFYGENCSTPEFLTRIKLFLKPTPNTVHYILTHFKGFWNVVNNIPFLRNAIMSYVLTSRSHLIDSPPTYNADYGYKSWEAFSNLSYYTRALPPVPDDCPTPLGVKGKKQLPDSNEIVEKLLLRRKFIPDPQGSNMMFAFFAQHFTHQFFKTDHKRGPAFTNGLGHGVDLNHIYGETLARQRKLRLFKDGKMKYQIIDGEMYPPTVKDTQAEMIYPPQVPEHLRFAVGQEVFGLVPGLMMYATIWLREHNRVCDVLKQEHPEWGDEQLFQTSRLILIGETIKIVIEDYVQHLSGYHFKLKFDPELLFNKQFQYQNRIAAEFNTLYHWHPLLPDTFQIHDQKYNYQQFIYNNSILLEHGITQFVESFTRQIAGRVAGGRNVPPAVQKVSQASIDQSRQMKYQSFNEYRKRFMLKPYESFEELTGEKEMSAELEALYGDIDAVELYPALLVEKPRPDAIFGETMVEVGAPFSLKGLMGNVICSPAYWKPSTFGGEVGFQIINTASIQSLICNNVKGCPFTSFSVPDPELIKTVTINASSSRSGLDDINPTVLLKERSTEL

THLE-2 = assay: Cytotoxicity against human THLE-2 cells assessed as reduction in cell viability measured after 72 hrs by ATPlite assay; format: cell-based; details: thle-2, 72 h, read-out: LC50 (the source's name)
How it was run: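 THLE-2 cells were grown in BEGM with 0.7 μg/mL phosphoethanolamine, 0.5 ng/mL EGF and 10% FBS, plated at 10,000 cells/well and left to adhere for 24 h. Cells were exposed to 0–100 μM final (1% DMSO) for 72 h at 37 °C, 5% CO2.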

[10] = Stability in mouse liver microsomes assessed as parent compound remaining measured after 60 mins in presence of NADPH by LC-MS/MS analysis; format: ADME, Microsome; details: read-out: Stabilty; how it was run: as §1
[11] = target: T4, Polyunsaturated fatty acid 5-lipoxygenase (Homo sapiens) (UniProt P09917); assay: Inhibition of recombinant human full-length LOX5 (1 to 674 residues) expressed in insect cells using arachidonic acid as substrate preincubated for 10 mins followed by substrate addition measured after 20 mins by H2DCFDA probe based fluorescence assay; details: time 30.0 min
T4 sequence (whole entry): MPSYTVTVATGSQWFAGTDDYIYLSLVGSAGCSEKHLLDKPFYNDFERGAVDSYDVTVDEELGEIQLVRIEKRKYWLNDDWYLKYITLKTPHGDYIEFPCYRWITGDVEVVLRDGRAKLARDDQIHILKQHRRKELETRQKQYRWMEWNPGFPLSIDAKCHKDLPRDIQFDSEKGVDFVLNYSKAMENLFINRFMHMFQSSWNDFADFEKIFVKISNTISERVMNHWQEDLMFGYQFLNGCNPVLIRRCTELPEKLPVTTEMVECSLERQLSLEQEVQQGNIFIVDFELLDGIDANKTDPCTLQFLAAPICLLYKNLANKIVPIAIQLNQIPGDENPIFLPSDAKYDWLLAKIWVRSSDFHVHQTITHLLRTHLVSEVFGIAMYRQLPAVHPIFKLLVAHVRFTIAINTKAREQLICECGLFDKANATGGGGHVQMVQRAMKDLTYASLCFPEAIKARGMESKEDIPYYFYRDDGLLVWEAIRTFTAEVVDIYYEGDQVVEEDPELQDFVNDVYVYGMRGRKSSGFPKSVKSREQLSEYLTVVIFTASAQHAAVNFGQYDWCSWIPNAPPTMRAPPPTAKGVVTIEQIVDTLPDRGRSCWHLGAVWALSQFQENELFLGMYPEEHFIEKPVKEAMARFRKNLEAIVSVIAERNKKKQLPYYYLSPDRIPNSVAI

Row | SMILES | IC50 [1] [nM] | IC50 [4] [nM] | also measured
1 | O=C(Nc1ccc(F)c(F)c1F)NC12CC3CC(CC(C3)O1)C2 | 553 | – | Papp [2]: 16.8 ×10⁻⁶ cm/s; Papp [3]: 15.1 ×10⁻⁶ cm/s; solubility kinetic at 2 h (physchem): 27 µM (≈ 8.81 µg/mL)
2 | O=C(Nc1ncncn1)NC12CC3CC(CC(C3)O1)C2 | – | 1450 | –
3 | O=C(Nc1ccc(F)c(F)c1F)NC12CC3CC(CC(C3)C1)C2 | – | – | Papp [2]: 0.67 ×10⁻⁶ cm/s; Papp [3]: 0.46 ×10⁻⁶ cm/s; solubility kinetic at 2 h (physchem): 16 µM (≈ 5.19 µg/mL)
4 | O=C(NC1CCN(C(=O)C2CCOCC2)CC1)NC12CC3CC(CC(C3)O1)C2 | 512 | 491 | –
5 | O=C(Nc1ccon1)NC12CC3CC(CC(C3)O1)C2 | 3850 | 911 | –
6 | O=C(NC1CCN(C(=O)c2cccnc2)CC1)NC12CC3CC(CC(C3)O1)C2 | 291 | 159 | –
7 | O=C(NC1CCN(C(=O)C2CC2)CC1)NC12CC3CC(CC(C3)O1)C2 | 130 | 213 | –
8 | O=C(NC12CC3CC(CC(C3)O1)C2)N[C@H]1CC[C@H](Oc2ccc(C(=O)O)cc2)CC1 | – | 9 | Papp [2]: 0.14 ×10⁻⁶ cm/s; efflux ratio at 2 h, 10 µM [5]: 55.4; Papp [3]: 7.55 ×10⁻⁶ cm/s; solubility kinetic at 2 h (physchem): > 100 µM
9 | O=C(Nc1nc2ccccc2s1)NC12CC3CC(CC(C3)O1)C2 | 14700 | 782 | –
10 | O=C(NC1CCN(Cc2ccccc2)CC1)NC12CC3CC(CC(C3)O1)C2 | – | 1090 | –
11 | O=C(Nc1ccc(Cl)c(C(F)(F)F)c1)NC12CC3CC(CC(C3)O1)C2 | 344 | 19.7 | –
12 | O=C(NC1CCN(C(=O)c2ccccc2F)CC1)NC12CC3CC(CC(C3)O1)C2 | 75.9 | – | remaining at 1 h [6]: 30.2%; CC50 [7]: > 20000 nM; remaining at 1 h [8]: 19.3%; inhibition [9]: inactive; solubility kinetic at 2 h (physchem): > 100 µM; CC50 (THLE-2): > 100000 nM; remaining at 1 h [10]: 39.5%; inhibition [11]: inactive
13 | CCC(=O)N1CCC(NC(=O)NC23CC4CC(CC(C4)O2)C3)CC1 | 234 | 356 | inhibition [9]: inactive; inhibition [11]: inactive
14 | CNc1nc(C)nc(N2CCC(NC(=O)NC34CC5CC(CC(C5)O3)C4)CC2)n1 | 365 | 496 | –
15 | O=C(Nc1cccc(S(F)(F)(F)(F)F)c1)NC12CC3CC(CC(C3)O1)C2 | 723 | 35.9 | –
16 | CS(=O)(=O)N1CCC(NC(=O)NC23CC4CC(CC(C4)O2)C3)CC1 | 174 | 247 | –
17 | CC(=O)c1ccc(N2CCC(NC(=O)NC34CC5CC(CC(C5)O3)C4)CC2)cc1 | 107 | – | remaining at 1 h [6]: 40%; remaining at 1 h [8]: 84%; solubility kinetic at 2 h (physchem): 81.5 µM (≈ 32.4 µg/mL); CC50 (THLE-2): > 100000 nM; remaining at 1 h [10]: 73%
18 | O=C(Nc1cc(Cl)cc(OC(F)(F)F)c1)NC12CC3CC(CC(C3)O1)C2 | 1860 | 52.6 | –
